# Assays:
# EKVX = assay: Antiproliferative activity against human EKVX cells assessed as cell growth inhibition at 10 uM incubated for 48 hrs by SRB assay relative to control; assay type: functional; settings: read-out: GI
# IGROV-1 = assay: Antiproliferative activity against human IGROV-1 cells assessed as cell growth inhibition at 10 uM incubated for 48 hrs by SRB assay relative to control; assay type: functional; settings: read-out: GI
# SK-MEL-2 = assay: Antiproliferative activity against human SK-MEL-2 cells assessed as cell growth inhibition at 10 uM incubated for 48 hrs by SRB assay relative to control; assay type: functional; settings: read-out: GI
# How it was run: (§1)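 Cells plated in 96-well plates at […] cells/well and preincubated 24 h at 37 °C, 5% CO2. Time-zero plates were TCA-fixed. Compound was diluted in medium with 50 µg/mL gentamicin and cells exposed for 48 h. Adherent cells fixed with 10% final TCA; suspension cells with 16% final TCA. Plates stained with 0.4% SRB in 1% acetic acid, dye solubilized in 10 mM Trizma, absorbance read at 515 nm. Percent growth calculated against time-zero and control.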
# [1] = target: Vascular endothelial growth factor receptor 2 (Homo sapiens, UniProt P35968); assay: Inhibition of VEGFR-2 (unknown origin) incubated for 45 mins by Kinase-Glo Max assay
# NCI-H460 = assay: Antiproliferative activity against human NCI-H460 cells assessed as cell growth inhibition at 10 uM incubated for 48 hrs by SRB assay relative to control; assay type: functional; settings: read-out: GI
# RXF 393 = assay: Antiproliferative activity against human RXF 393 cells assessed as cell growth inhibition at 10 uM incubated for 48 hrs by SRB assay relative to control; assay type: functional; settings: read-out: GI; how it was run: as §1
# SK-OV-3 = assay: Antiproliferative activity against human SK-OV-3 cells assessed as cell growth inhibition at 10 uM incubated for 48 hrs by SRB assay relative to control; assay type: functional; settings: read-out: GI; how it was run: as §1
# M14 = assay: Antiproliferative activity against human M14 cells assessed as cell growth inhibition at 10 uM incubated for 48 hrs by SRB assay relative to control; assay type: functional; settings: read-out: GI; how it was run: as §1
# K562 = assay: Antiproliferative activity against human K562 cells assessed as cell growth inhibition at 10 uM incubated for 48 hrs by SRB assay relative to control; assay type: functional; settings: read-out: GI
# T47D [2] = assay: Cytotoxicity against human T47D cells assessed as cell growth inhibition incubated for 72 hrs by MTT assay; assay type: functional, cell-based
# CCRF-CEM = assay: Antiproliferative activity against human CCRF-CEM cells assessed as cell growth inhibition at 10 uM incubated for 48 hrs by SRB assay relative to control; assay type: functional; settings: read-out: GI; how it was run: as §1
# [3] = Cytotoxicity against human MCF-10A cells assessed as cell growth inhibition incubated for 72 hrs by MTT assay
# MCF7 = assay: Antiproliferative activity against human MCF7 cells assessed as cell growth inhibition at 10 uM incubated for 48 hrs by SRB assay relative to control; assay type: functional; settings: read-out: GI
# SW-620 = assay: Antiproliferative activity against human SW620 cells assessed as cell growth inhibition at 10 uM incubated for 48 hrs by SRB assay relative to control; assay type: functional; settings: read-out: GI
# How it was run: (§2)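 Cells pre-incubated 24 h at 37°C, 5% CO2, then exposed to compound (DMSO stock diluted in medium with 50 µg/mL gentamicin) for 48 h. Adherent cells fixed with cold TCA (final 10%, 60 min, 4°C); suspension cells fixed with 16% TCA final. Stained with 0.4% SRB in 1% acetic acid for 10 min, dye solubilized in 10 mM Trizma base, absorbance read at 515 nm. Growth calculated against time-zero and untreated control plates.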
# NCI-H322M = assay: Antiproliferative activity against human NCI-H322M cells assessed as cell growth inhibition at 10 uM incubated for 48 hrs by SRB assay relative to control; assay type: functional; settings: read-out: GI
# NCI/ADR-RES = assay: Antiproliferative activity against human NCI-ADR-RES cells assessed as cell growth inhibition at 10 uM incubated for 48 hrs by SRB assay relative to control; assay type: functional; settings: read-out: GI
# [4] = Selectivity index, ratio of IC50 for human MCF-10A cells to IC50 for human T47D cells; settings: MCF-10A cells versus T47D cells
# MDA-MB-468 [5] = assay: Induction of cell cycle arrest in human MDA-MB-468 cells assessed as accumulation of cells at G2/M phase at IC50 incubated for 24 hrs by RNase/PI staining based flow cytometry (reference value: 16.13 %); assay type: functional
# UACC-62 = assay: Antiproliferative activity against human UACC-62 cells assessed as cell growth inhibition at 10 uM incubated for 48 hrs by SRB assay relative to control; assay type: functional; settings: read-out: GI; how it was run: as §2
# DU-145 = assay: Antiproliferative activity against human DU-145 cells assessed as cell growth inhibition at 10 uM incubated for 48 hrs by SRB assay relative to control; assay type: functional; settings: read-out: GI
# COLO 205 = assay: Antiproliferative activity against human COLO 205 cells assessed as cell growth inhibition at 10 uM incubated for 48 hrs by SRB assay relative to control; assay type: functional; settings: read-out: GI
# MDA-MB-468 [6] = assay: Induction of apoptosis in human MDA-MB-468 cells assessed as increase in caspase-3 level incubated for 2 hrs by ELISA (reference value: 2.109 ng/ml); assay type: functional
# CAKI-1 = assay: Antiproliferative activity against human CAKI-1 cells assessed as cell growth inhibition at 10 uM incubated for 48 hrs by SRB assay relative to control; assay type: functional; settings: read-out: GI
# T47D [7] = assay: Antiproliferative activity against human T47D cells assessed as cell growth inhibition at 10 uM incubated for 48 hrs by SRB assay relative to control; assay type: functional; settings: read-out: GI; how it was run: as §2
# BT-549 = assay: Antiproliferative activity against human BT-549 cells assessed as cell growth inhibition at 10 uM incubated for 48 hrs by SRB assay relative to control; assay type: functional; settings: read-out: GI
# SK-MEL-5 = assay: Antiproliferative activity against human SK-MEL-5 cells assessed as cell growth inhibition at 10 uM incubated for 48 hrs by SRB assay relative to control; assay type: functional; settings: read-out: GI; how it was run: as §1
# MDA-MB-468 [8] = assay: Induction of apoptosis in human MDA-MB-468 cells assessed as total apoptotic cells at IC50 incubated for 24 hrs by Annexin V/PI staining based flow cytometry (reference value: 2.28 %); assay type: functional
# HOP-62 = assay: Antiproliferative activity against human HOP-62 cells assessed as cell growth inhibition at 10 uM incubated for 48 hrs by SRB assay relative to control; assay type: functional; settings: read-out: GI
# OVCAR-5 = assay: Antiproliferative activity against human OVCAR-5 cells assessed as cell growth inhibition at 10 uM incubated for 48 hrs by SRB assay relative to control; assay type: functional; settings: read-out: GI; how it was run: as §1
# UACC-257 = assay: Antiproliferative activity against human UACC-257 cells assessed as cell growth inhibition at 10 uM incubated for 48 hrs by SRB assay relative to control; assay type: functional; settings: read-out: GI; how it was run: as §2
# Hs-578T = assay: Antiproliferative activity against human Hs-578T cells assessed as cell growth inhibition at 10 uM incubated for 48 hrs by SRB assay relative to control; assay type: functional; settings: read-out: GI; how it was run: as §1
# MDA-MB-468 [9] = assay: Cytotoxicity against human MDA-MB-468 cells assessed as cell growth inhibition incubated for 72 hrs by MTT assay; assay type: functional, cell-based; settings: MDA-MB-468, 72 h
# MDA-MB-468 [10] = assay: Antiproliferative activity against human MDA-MB-468 cells assessed as cell growth inhibition at 10 uM incubated for 48 hrs by SRB assay relative to control; assay type: functional; settings: read-out: GI
# [11] = Selectivity index, ratio of IC50 for human MCF-10A cells to IC50 for human MDA-MB-468 cells; settings: MCF-10A cells versus MDA-MB-468 cells
# Vascular endothelial growth factor receptor 2, sequence (P35968 whole entry): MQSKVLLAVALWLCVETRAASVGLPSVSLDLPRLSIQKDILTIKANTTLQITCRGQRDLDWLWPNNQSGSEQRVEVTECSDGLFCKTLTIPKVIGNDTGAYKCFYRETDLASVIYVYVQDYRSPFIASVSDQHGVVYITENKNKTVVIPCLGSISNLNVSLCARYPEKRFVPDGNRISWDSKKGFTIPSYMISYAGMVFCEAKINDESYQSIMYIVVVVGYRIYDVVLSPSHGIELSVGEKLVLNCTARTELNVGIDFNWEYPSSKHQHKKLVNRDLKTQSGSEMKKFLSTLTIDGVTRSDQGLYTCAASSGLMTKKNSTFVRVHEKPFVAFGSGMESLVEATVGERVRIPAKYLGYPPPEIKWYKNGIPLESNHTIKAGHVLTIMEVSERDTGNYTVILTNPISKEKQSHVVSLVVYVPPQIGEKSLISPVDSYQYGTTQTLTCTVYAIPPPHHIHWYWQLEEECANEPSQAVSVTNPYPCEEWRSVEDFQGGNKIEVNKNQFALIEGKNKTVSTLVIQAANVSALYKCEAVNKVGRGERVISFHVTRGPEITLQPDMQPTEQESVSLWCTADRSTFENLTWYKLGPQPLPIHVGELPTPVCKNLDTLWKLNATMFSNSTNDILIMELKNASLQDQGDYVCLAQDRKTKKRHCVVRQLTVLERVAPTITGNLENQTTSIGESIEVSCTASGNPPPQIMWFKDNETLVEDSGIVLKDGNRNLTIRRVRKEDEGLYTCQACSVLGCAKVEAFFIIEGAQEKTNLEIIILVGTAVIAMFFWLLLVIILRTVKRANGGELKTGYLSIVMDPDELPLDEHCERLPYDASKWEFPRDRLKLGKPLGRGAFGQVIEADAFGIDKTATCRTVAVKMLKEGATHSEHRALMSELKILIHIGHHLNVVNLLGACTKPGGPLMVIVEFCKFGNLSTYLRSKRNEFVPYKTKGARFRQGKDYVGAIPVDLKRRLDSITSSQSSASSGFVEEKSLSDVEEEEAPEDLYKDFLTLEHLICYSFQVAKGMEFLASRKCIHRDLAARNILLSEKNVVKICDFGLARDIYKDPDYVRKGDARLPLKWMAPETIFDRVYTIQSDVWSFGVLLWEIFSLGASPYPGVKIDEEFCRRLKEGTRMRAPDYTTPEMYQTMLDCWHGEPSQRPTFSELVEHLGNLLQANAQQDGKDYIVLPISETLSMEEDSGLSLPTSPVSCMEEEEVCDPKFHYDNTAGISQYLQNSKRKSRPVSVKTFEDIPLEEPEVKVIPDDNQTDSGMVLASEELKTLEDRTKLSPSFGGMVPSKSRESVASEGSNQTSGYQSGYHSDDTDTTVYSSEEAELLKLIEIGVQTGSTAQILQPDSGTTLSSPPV
Compound,inhibition of growth at 10 µM (EKVX) [%],inhibition of growth at 10 µM (IGROV-1) [%],inhibition of growth at 10 µM (SK-MEL-2) [%],inhibition of growth at 10 µM (NCI-H460) [%],inhibition of growth at 10 µM (RXF 393) [%],inhibition of growth at 10 µM (SK-OV-3) [%],inhibition of growth at 10 µM (M14) [%],inhibition of growth at 10 µM (K562) [%],inhibition of growth at 10 µM (CCRF-CEM) [%],inhibition of growth at 10 µM (MCF7) [%],inhibition of growth at 10 µM (SW-620) [%],inhibition of growth at 10 µM (NCI-H322M) [%],inhibition of growth at 10 µM (NCI/ADR-RES) [%],inhibition of growth at 10 µM (UACC-62) [%],inhibition of growth at 10 µM (DU-145) [%],inhibition of growth at 10 µM (COLO 205) [%],inhibition of growth at 10 µM (CAKI-1) [%],inhibition of growth at 10 µM (T47D [7]) [%],inhibition of growth at 10 µM (BT-549) [%],inhibition of growth at 10 µM (SK-MEL-5) [%],further results
Cc1nc2c(cnn2-c2ccccc2)c(=O)n1-c1ccc(NC(=O)c2ccc(F)cc2)cc1,69.8,26.5,22.1,45.6,20.9,< 15,37.1,72.8,65.2,64.2,23.5,< 15,57.2,36.9,19.3,37.7,34.3,82,54,> 100,IC50 [1]: 0.063 µM; IC50 (T47D [2]): 4.79 µM; IC50 at 72 h [3]: 22.8 µM; selectivity ratio [4]: 4.75; Activity (MDA-MB-468 [5]): 9.12%; Activity (MDA-MB-468 [6]): 15.44 ng/mL; Activity (MDA-MB-468 [8]): 43.28%; inhibition of growth at 10 µM (HOP-62): 35.4%; inhibition of growth at 10 µM (OVCAR-5): < 15%; inhibition of growth at 10 µM (UACC-257): 68.2%; inhibition of growth at 10 µM (Hs-578T): 21.3%; IC50 (MDA-MB-468 [9]): 3.34 µM; inhibition of growth at 10 µM (MDA-MB-468 [10]): 85.5%; selectivity ratio [11]: 6.81
COc1ccc(/C=C/C(=O)c2ccc(-n3c(C)nc4c(cnn4-c4ccccc4)c3=O)cc2)cc1,57.1,< 15,29.4,< 15,15.6,< 15,46.9,87.6,53.6,91.7,24.9,< 15,37.6,50,16.8,< 15,25,65.3,55,72.3,inhibition of growth at 10 µM (HOP-62): 19.5%; inhibition of growth at 10 µM (OVCAR-5): < 15%; inhibition of growth at 10 µM (UACC-257): 25.4%; inhibition of growth at 10 µM (Hs-578T): < 15%; inhibition of growth at 10 µM (MDA-MB-468 [10]): 88.7%
Cc1nc2c(cnn2-c2ccccc2)c(=O)n1-c1ccc(NC(=O)c2ccccc2)cc1,65.7,< 15,< 15,27.9,18.9,19,23.6,66.8,49.5,47.1,< 15,< 15,30.4,36.8,18.6,20.2,33.4,72.4,39.1,76.2,IC50 [1]: 0.178 µM; IC50 (T47D [2]): 35.5 µM; IC50 at 72 h [3]: 55.5 µM; selectivity ratio [4]: 1.56; inhibition of growth at 10 µM (HOP-62): 37.9%; inhibition of growth at 10 µM (OVCAR-5): < 15%; inhibition of growth at 10 µM (UACC-257): 46.9%; inhibition of growth at 10 µM (Hs-578T): 28.9%; IC50 (MDA-MB-468 [9]): 27 µM; inhibition of growth at 10 µM (MDA-MB-468 [10]): 71%; selectivity ratio [11]: 2.05
